# Tests used:
# [1] = molecular target: Cell division cycle 7-related protein kinase (Homo sapiens, UniProt O00311); test: Inhibition of human Cdc7 assessed as inhibition of rate of phosphorylation of Mcm2 protein
# [2] = test system: A2780; test: Antiproliferative activity against human A2780 cells after 72 hrs by luciferase based assay; assay type: functional, cell-based
# [3] = molecular target: Cyclin-dependent kinase 9 (Homo sapiens, UniProt P50750); test: Inhibition of CDK9
# [4] = Solubility in pH 7.0 buffer
# [5] = Metabolic stability in human hepatocytes expressing CYP3A4 assessed as drug remaining after 1 hr; assay type: ADME, cell-based, Hepatocyte; conditions: read-out: Stability
# [6] = Cmax in nu/nu mouse at 10 mg/kg, iv administered as single dose; assay type: ADME, organism-based; set-up: dose 10 mg/kg, route intravenous; conditions: in vivo
# Outline: (§1)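 Single iv or oral dose in 5% dextrose to overnight-fasted animals. Nu/Nu mice: males, 3 per route, saphenous bleeds to 24 h. Han-Wistar rats: males, 3 per route, jugular bleeds to 24 h. Beagle dogs: 2 per sex, iv and po crossover 2 weeks apart, jugular bleeds to 48 h. Plasma by LC/MS/MS; noncompartmental parameters, AUC by linear trapezoid with extrapolation.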
# [7] = AUC (0 to infinity) in nu/nu mouse at 10 mg/kg, iv administered as single dose; assay type: ADME, organism-based; set-up: dose 10 mg/kg, route intravenous, time infinity; conditions: plasma; outline: as §1
# [8] = Clearance in nu/nu mouse at 10 mg/kg, iv administered as single dose; assay type: ADME, organism-based; set-up: dose 10 mg/kg, route intravenous; conditions: in vivo; outline: as §1
# [9] = Volume of distribution at steady state in nu/nu mouse at 10 mg/kg, iv administered as single dose; assay type: ADME, organism-based; set-up: dose 10 mg/kg, route intravenous; conditions: in vivo, read-out: Vdss
# Outline: (§2)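 Overnight-fasted male Nu/Nu mice got a single 10 mg/kg dose in 5% dextrose, iv or po, three mice per route. Saphenous blood was drawn at 0.083 (iv) or 0.25 (po), 0.5, 1, 6 and 24 h. Plasma was assayed by LC/MS/MS and analysed noncompartmentally. Tmax is the observed peak time, Vss = CL·MRT, and F is the ratio of dose-normalized AUC∞ po/iv.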
# [10] = Half life in nu/nu mouse at 10 mg/kg, iv administered as single dose; assay type: ADME, organism-based; set-up: dose 10 mg/kg, route intravenous; conditions: in vivo; outline: as §1
# [11] = Cmax in nu/nu mouse at 10 mg/kg, po administered as single dose; assay type: ADME, organism-based; set-up: dose 10 mg/kg, route oral; conditions: in vivo; outline: as §1
# [12] = Tmax in nu/nu mouse at 10 mg/kg, po administered as single dose; assay type: ADME, organism-based; set-up: dose 10 mg/kg, route oral; conditions: in vivo; outline: as §2
# [13] = AUC (0 to infinity) in nu/nu mouse at 10 mg/kg, po administered as single dose; assay type: ADME, organism-based; set-up: time infinity, dose 10 mg/kg, route oral; conditions: plasma; outline: as §1
# [14] = Half life in nu/nu mouse at 10 mg/kg, po administered as single dose; assay type: ADME, organism-based; set-up: dose 10 mg/kg, route oral; conditions: in vivo; outline: as §1
# [15] = Oral bioavailability in nu/nu mouse at 10 mg/kg administered as single dose; assay type: ADME, organism-based; conditions: in vivo; outline: as §2
# [16] = test system: Hepatocyte; test: Metabolic stability in rat hepatocytes assessed as intrinsic clearance at 1 uM; assay type: cell-based; conditions: Liver
# Sequence of Cell division cycle 7-related protein kinase (O00311 whole entry): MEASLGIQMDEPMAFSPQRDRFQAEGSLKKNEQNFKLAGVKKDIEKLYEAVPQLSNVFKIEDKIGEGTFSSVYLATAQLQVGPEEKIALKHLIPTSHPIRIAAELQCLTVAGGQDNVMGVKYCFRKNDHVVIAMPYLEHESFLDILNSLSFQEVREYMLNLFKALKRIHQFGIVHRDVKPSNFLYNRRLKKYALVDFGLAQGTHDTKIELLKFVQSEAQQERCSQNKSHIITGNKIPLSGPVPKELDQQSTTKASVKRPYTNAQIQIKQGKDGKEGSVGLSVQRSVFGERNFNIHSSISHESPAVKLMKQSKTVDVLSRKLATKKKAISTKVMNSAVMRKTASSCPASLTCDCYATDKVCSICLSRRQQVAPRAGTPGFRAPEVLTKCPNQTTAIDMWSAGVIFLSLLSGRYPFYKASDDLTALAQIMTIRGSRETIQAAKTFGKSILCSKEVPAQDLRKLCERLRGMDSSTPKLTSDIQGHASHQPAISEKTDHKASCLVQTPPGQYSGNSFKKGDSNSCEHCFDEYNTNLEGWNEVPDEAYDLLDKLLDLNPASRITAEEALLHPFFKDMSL
# Sequence of Cyclin-dependent kinase 9 (P50750 whole entry): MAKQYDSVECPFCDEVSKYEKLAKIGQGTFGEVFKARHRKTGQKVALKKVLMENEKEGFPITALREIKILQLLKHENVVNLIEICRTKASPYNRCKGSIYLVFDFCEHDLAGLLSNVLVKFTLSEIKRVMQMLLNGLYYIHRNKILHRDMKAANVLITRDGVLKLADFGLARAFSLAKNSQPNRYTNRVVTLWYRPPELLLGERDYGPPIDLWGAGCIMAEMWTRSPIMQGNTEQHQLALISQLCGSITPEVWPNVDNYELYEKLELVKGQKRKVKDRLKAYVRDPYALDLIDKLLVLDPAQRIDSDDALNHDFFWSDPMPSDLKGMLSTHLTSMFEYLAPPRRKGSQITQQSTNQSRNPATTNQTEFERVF
Compound,IC50 [1] [µM],"IC50 ([2]; Homo sapiens, A2780, 72 h) [µM]",other results
CCC1CNC(=O)c2cc(-c3ccncc3)[nH]c21 (stereo not given),0.002,0.3,
CCC1CNC(=O)c2cc(-c3ccnc(N)n3)[nH]c21 (stereo in doubt; 86),0.005,,
Nc1nccc(-c2cc3c([nH]2)C(C2CCC2)CNC3=O)n1 (stereo in doubt; 88-2),0.002,,IC50 [3]: 0.096 µM; IC50 ([2]; a2780): 0.2 µM
Nc1nccc(-c2cc3c([nH]2)C(CCC(F)(F)F)CNC3=O)n1 (stereo in doubt; 93-1),0.012,,IC50 [3]: 0.218 µM; IC50 ([2]; a2780): 1 µM
CC(C)CC1Cc2[nH]c(-c3ccnc(N)n3)cc2C(=O)N1 (stereo not given),0.008,1.6,
Nc1nccc(-c2cc3c([nH]2)C(CCC(F)(F)F)CNC3=O)n1 (stereo in doubt; 93),0.01,,IC50 ([2]; a2780): 0.5 µM
CC1Cc2[nH]c(-c3ccncc3)cc2C(=O)N1 (stereo not given),0.013,2.4,
CC(C)C1Cc2[nH]c(-c3ccnc(N)n3)cc2C(=O)N1 (stereo not given),0.012,1.3,
CC(C)C1CNC(=O)c2cc(-c3ccnc(N)n3)[nH]c21 (stereo in doubt; 87-2),0.001,,IC50 [3]: 0.073 µM; IC50 ([2]; a2780): 0.6 µM
O=C1NCC(C2CCC2)c2[nH]c(-c3ccncc3)cc21 (stereo not given),0.003,0.5,
O=C1NC(C2CC2)Cc2[nH]c(-c3ccncc3)cc21 (stereo not given),0.005,1.3,
CCC1CNC(=O)c2cc(-c3ccnc(N)n3)[nH]c21 (stereo in doubt; 86-1) [listing 1 of 2 here],0.004,,IC50 [3]: 0.073 µM; solubility [4]: > 225 µM; remaining at 1 h [5]: 99%; Cmax [6]: 12.6 µM; AUC(0-inf) [7]: 4.9 µM·h; clearance [8]: 7.5 L/h/kg; Vd [9]: 1.5 L/kg; half-life [10]: 12 min; Cmax [11]: 2.7 µM; Tmax [12]: 20.4 min; AUC(0-inf) [13]: 3.6 µM·h; half-life [14]: 78 min; bioavailability [15]: 74%
O=C1NCC(CCF)c2[nH]c(-c3ccncc3)cc21 (stereo not given),0.002,0.6,
Nc1nccc(-c2cc3c([nH]2)C(CCF)CNC3=O)n1 (stereo not given),0.003,0.6,
Nc1nccc(-c2cc3c([nH]2)C(CCO)CNC3=O)n1 (stereo not given),0.004,1.1,
CC1(C)Cc2[nH]c(-c3ccncc3)cc2C(=O)N1,0.032,1.2,
CC(C)C1CNC(=O)c2cc(-c3ccnc(N)n3)[nH]c21 (stereo in doubt; 87),0.004,,IC50 ([2]; a2780): 0.4 µM
CC(C)C1CNC(=O)c2cc(-c3ccncc3)[nH]c21 (stereo not given),0.01,0.5,
Nc1nccc(-c2cc3c([nH]2)CCNC3=O)n1,,1.7,IC50 [3]: 0.029 µM
O=C1N[C@@H](COCc2ccccc2)Cc2[nH]c(-c3ccncc3)cc21,0.044,4.8,
Nc1nccc(-c2cc3c([nH]2)C(CCOCc2ccccc2)CNC3=O)n1 (stereo not given),0.007,0.4,
Nc1nccc(-c2cc3c([nH]2)[C@H](CCF)CNC3=O)n1,0.005,1,IC50 [3]: 0.096 µM

Compound,IC50 [1] [µM],"IC50 ([2]; Homo sapiens, A2780, 72 h) [µM]",other results
CCC1CNC(=O)c2cc(-c3ccnc(N)n3)[nH]c21 (stereo in doubt; 86-1) [listing 2 of 2 here],,,CL (mL.min-1.kg-1) [16]: 5
CCC1(CC)CNC(=O)c2cc(-c3ccnc(N)n3)[nH]c21,0.005,0.2,
Nc1nccc(-c2cc3c([nH]2)C(CCCOCc2ccccc2)CNC3=O)n1 (stereo not given),0.024,2,
O=C1NCC(c2ccccc2)c2[nH]c(-c3ccncc3)cc21 (stereo not given),0.02,4,
Nc1nccc(-c2cc3c([nH]2)C(CCC(F)(F)F)CNC3=O)n1 (stereo in doubt; 93-2) [listing 1 of 2 here],,,CL (mL.min-1.kg-1) [16]: 8.33
Nc1nccc(-c2cc3c([nH]2)C(CCC(F)(F)F)CNC3=O)n1 (stereo in doubt; 93-2) [listing 2 of 2 here],0.011,,IC50 [3]: 0.395 µM; solubility [4]: 195 µM; remaining at 1 h [5]: 94%; Cmax [6]: 13.6 µM; AUC(0-inf) [7]: 5.3 µM·h; clearance [8]: 5.3 L/h/kg; Vd [9]: 1.5 L/kg; half-life [10]: 54 min; Cmax [11]: 0.8 µM; Tmax [12]: 19.8 min; AUC(0-inf) [13]: 1.7 µM·h; half-life [14]: 102 min; bioavailability [15]: 31%; IC50 ([2]; a2780): 0.3 µM
CC1CNC(=O)c2cc(-c3ccnc(N)n3)[nH]c21 (stereo not given),0.006,0.7,
Nc1nccc(-c2cc3c([nH]2)C(C2CCC2)CNC3=O)n1 (stereo in doubt; 88-1),0.011,,IC50 [3]: 0.083 µM; IC50 ([2]; a2780): 1.3 µM
CC1CNC(=O)c2cc(-c3ccncc3)[nH]c21 (stereo not given),0.01,0.6,
CC(C)C1Cc2[nH]c(-c3ccncc3)cc2C(=O)N1 (stereo not given),0.006,0.9,
CC(C)CC1Cc2[nH]c(-c3ccncc3)cc2C(=O)N1 (stereo not given),0.003,0.8,
CCC1(CC)CNC(=O)c2cc(-c3ccncc3)[nH]c21,0.006,0.2,
CCC1CNC(=O)c2cc(-c3ccnc(N)n3)[nH]c21 (stereo in doubt; 86-2),0.005,0.4,IC50 [3]: 0.017 µM
CC1(C)CNC(=O)c2cc(-c3ccncc3)[nH]c21,,0.2,
CC(C)C1CNC(=O)c2cc(-c3ccnc(N)n3)[nH]c21 (stereo in doubt; 87-1),0.013,,IC50 [3]: 0.031 µM; IC50 ([2]; a2780): 1 µM
CC1Cc2[nH]c(-c3ccnc(N)n3)cc2C(=O)N1 (stereo not given),,3.9,
Nc1nccc(-c2cc3c([nH]2)C[C@H](COCc2ccccc2)NC3=O)n1,0.052,3,
Nc1nccc(-c2cc3c([nH]2)C(c2ccccc2)CNC3=O)n1 (stereo not given),0.019,3,
Nc1nccc(-c2cc3c([nH]2)CC(C2CC2)NC3=O)n1 (stereo not given),0.011,1.1,
CC1(C)Cc2[nH]c(-c3ccnc(N)n3)cc2C(=O)N1,0.064,1.8,
Nc1nccc(-c2cc3c([nH]2)C(CCCO)CNC3=O)n1 (stereo not given),0.012,6,
Nc1nccc(-c2cc3c([nH]2)C(C2CCC2)CNC3=O)n1 (stereo in doubt; 88),0.005,,IC50 ([2]; a2780): 0.3 µM
